Ecoli WT growth = blocks growth of wild type E. coli BW25113 | inhibition, % at 10 µM | AID 552 | 20,000 tested, 0.05% active | E. coli BW25113 growth inhibition, OD600; in the data active means inhibition above about 40%;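 further: bacteria exposed to compound for 20 hours at 37 °C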
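System: bacterial strain in a whole-cell growth screen; medium: LB broth with 50 µg/mL kanamycin; detection: absorbance at 615 nm; schedule: 20 h exposure, 37 °C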
* = called active by the depositor. Only a selection was taken, and hits are over-represented in it overall.

SMILES	Ecoli WT growth
Cc1onc(-c2ccccc2)c1C(=O)N1CCC2(CC1)OCCO2	-3
O=C(c1ccc2nc3ccc(Cl)cc3c(=O)n2c1)N1CCC2(CC1)OCCO2	-2
Clc1ccc(COC(Cn2ccnc2)c2ccc(Cl)cc2Cl)c(Cl)c1 (stereo not drawn)	9
CN(C)[C@@H]1C(=O)C(C(N)=O)=C(O)[C@@]2(O)C(=O)C3=C(O)c4c(O)cccc4[C@@](C)(O)[C@H]3[C@H](O)[C@@H]12	40*
Cc1oc(C(=O)Nc2ccc(O)cc2)cc1COc1ccccc1	-14

High-throughput results from PubChem BioAssay.
